# Laboratory results from ChEMBL document CHEMBL1148289, “Computer-aided design, synthesis, and anti-HIV-1 activity in vitro of 2-alkylamino-6-[1-(2,6-difluorophenyl)alkyl]-3,4-dihydro-5-alkylpyrimidin-4(3H)-ones as novel potent non-nucleoside reverse transcriptase inhibitors, also active against the Y181C variant” (J Med Chem, 2004).
# Assays:
# [1] = Ratio of wild type IIIB to that of Y181C HIV-1 induced cytopathogenicity; format: functional
# MT4 [2] = assay: Effective dose required to achieve protection of MT-4 cells from HIV-1 induced cytopathogenicity; format: functional, cell-based; settings: Homo sapiens
# Summary of the method: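 MT-4 cells (RPMI 1640, 10% FCS, 37 °C, 5% CO2), 1 × 10^4 per well, were infected with 100 CCID50 of HIV-1 IIIB in the presence of graded compound concentrations. Compounds came from 200 mM DMSO stocks diluted into medium. After 4 days at 37 °C, viable cells were counted by MTT. The value is the dose giving 50% protection, as a mean of at least two experiments.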
# [3] = Ratio of CC50 to that EC50 in mock infected cells; format: functional
# Summary of the method: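 Selectivity index is the ratio of CC50 (mock-infected MT-4 viability, MTT, 4 days) to EC50 (protection of HIV-1 IIIB-infected MT-4 cells, MTT, 4 days), both from parallel assays.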
# MT4 [4] = assay: Effective dose required to achieve protection of MT-4 cells from Y181C HIV-1 induced cytopathogenicity; format: functional, cell-based; settings: Homo sapiens
# Summary of the method: (§1)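 MT-4 cells (1 × 10^4/well) in RPMI 1640 with 10% FCS, infected with 100 CCID50 of HIV-1 (IIIB wild type or Y181C), compounds from DMSO stock diluted in medium at various concentrations. After 4 days at 37 °C, viable cells counted by MTT. EC50 is the dose giving 50% protection from virus cytopathicity. Mean of at least two experiments.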
# MT4 [5] = assay: Cytotoxic concentration required to reduce the viability of mock-infected MT-4 cells; format: functional; settings: Homo sapiens
# Summary of the method: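 Mock-infected MT-4 cells, 1 × 10^4 per well, were exposed to graded compound concentrations in parallel with the antiviral assay. Compounds came from 200 mM DMSO stocks diluted into medium. After 4 days at 37 °C, viability was measured by MTT. The value is the dose reducing viability by 50%, as a mean of at least two experiments.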
# MT4 [6] = assay: Effective dose required to achieve protection of MT-4 cells from wild type IIIB HIV-1 induced cytopathogenicity; format: functional, cell-based; settings: Homo sapiens; summary of the method: as §1
# [7] = molecular target: Human immunodeficiency virus type 1 reverse transcriptase (Human immunodeficiency virus 1, UniProt Q72547); assay: Inhibitory concentration required to inhibit the HIV-1 reverse transcriptase activity
# Summary of the method: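 Purified recombinant HIV-1 RT, RNA-dependent polymerase activity. Template/primer poly(rC)-oligo(dG)12–18 at 0.5 OD260 unit/mL, with [3H]dGTP. Incubated 30 min at 37 °C, then acid-insoluble radioactivity counted on glass fiber filters. IC50 is the dose halving activity. Mean of at least two experiments.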
Structure (SMILES),Ratio [1],EC50 (MT4 [2]),Selectivity index [3],EC50 (MT4 [4]),CC50 (MT4 [5]),EC50 (MT4 [6]),IC50 [7]
Cc1c(C(C)c2c(F)cccc2F)nc(SC2CCCC2)[nH]c1=O (stereo not drawn),13,6 nM,>33333,200 nM,> 200000 nM,15 nM,–
O=C1Nc2ccc(Cl)cc2[C@@](C#CC2CC2)(C(F)(F)F)O1,6,–,–,–,–,–,–
O=c1cc(Cc2c(F)cccc2F)nc(SC2CCCC2)[nH]1,–,–,>2500,–,> 200000 nM,–,–
O=c1cc(Cc2c(F)cccc2F)nc(NC2CCCC2)[nH]1,–,90 nM,>2222,–,> 200000 nM,–,70 nM
Cc1c(Cc2c(F)cccc2F)nc(SC2CCCC2)[nH]c1=O,–,–,> 2500,–,> 200000 nM,–,–
Cc1c(Cc2c(F)cccc2F)nc(NC2CCCC2)[nH]c1=O,–,20 nM,>10000,–,> 200000 nM,–,30 nM
CCOCn1c(Cc2ccccc2)c(C(C)C)c(=O)[nH]c1=O [EMIVIRINE],–,–,6666,–,200000 nM,–,–
CC(c1cc(=O)[nH]c(NC2CCCC2)n1)c1c(F)cccc1F (stereo not drawn),–,30 nM,3500,–,76000 nM,–,40 nM
Cc1ccnc2c1NC(=O)c1cccnc1N2C1CC1 [NEVIRAPINE],> 81,–,–,> 30000 nM,–,–,–
CC(c1cc(=O)[nH]c(SC2CCCC2)n1)c1c(F)cccc1F (stereo not drawn),–,30 nM,>6666,–,> 200000 nM,–,30 nM
Cc1c(C(C)c2c(F)cccc2F)nc(NC2CCCC2)[nH]c1=O (stereo not drawn),5.3,20 nM,4500,160 nM,90000 nM,30 nM,35 nM
